Measured values from ChEMBL document CHEMBL1177847, “Combating oxidative stress in epilepsy: design, synthesis, quantum chemical studies and anticonvulsant evaluation of 1-(substituted benzylidene/ethylidene)-4-(naphthalen-1-yl)semicarbazides” (Eur J Med Chem, 2010).

Columns and labels:
[1] = tested on: Mus musculus; experiment: Anticonvulsant activity against subcutaneous pentylenetetrazole-induced seizures in ip dosed Swiss albino mouse assessed as minimum effective dose after 0.5 hrs; format: functional; details: read-out: MED
Method in brief: (§1)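 Male Swiss albino mice (18–25 g) were dosed i.p. with the compound in 5% gum acacia/water at 30, 100 or 300 mg/kg. Thirty minutes later they received PTZ 85 mg/kg (CD97) and were watched for seizures over 4 h. Readings at 0.5 and 4 h gave the lowest dose active in half or more of the animals. Myoclonic jerks were noted separately.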

[2] = tested on: Mus musculus; experiment: Anticonvulsant activity against maximal electroshock-induced seizures in ip dosed Swiss albino mouse assessed as minimum effective dose after 0.5 hrs; format: functional; details: read-out: MED
Method in brief: (§2)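 Male Swiss albino mice (18–25 g) received the compound suspended in 5% gum acacia/water, i.p. at 30, 100 and 300 mg/kg (one to four animals per dose). Maximal electroshock was applied at 0.5 and 4 h. Protection meant abolition of the hind limb tonic extensor component. The lowest dose protecting half or more of the mice was recorded.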

[3] = tested on: Rattus norvegicus; experiment: Anticonvulsant activity against subcutaneous pentylenetetrazole-induced seizures in Wistar albino rat at 50 mg/kg, ip after 2 hrs; format: functional
[4] = tested on: Mus musculus; experiment: Restoration of SOD activity in subcutaneous pentylenetetrazole treated Swiss albino mouse brain assessed per mg of protein at 100 mg/kg, ip after 4 hrs; format: functional; details: route intraperitoneal
Method in brief: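 The ethanol phase of an ethanol/chloroform (5:3) extract of brain supernatant was used, from PTZ-treated mice 4 h after 100 mg/kg i.p. Superoxide was generated by xanthine–xanthine oxidase at pH 10.2 with NBT, 20 min at 25 °C. The reaction was stopped with CuCl2 and read at 560 nm. One unit gives 50% inhibition of NBT reduction; results are expressed as U/mg protein. n = 6.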

[5] = tested on: Mus musculus; experiment: Reduction of lipid peroxidation in subcutaneous pentylenetetrazole treated Swiss albino mouse brain assessed reduction of malondialdehyde level per mg of protein at 100 mg/kg, ip after 4 hrs by TBARS assay; format: functional; details: route intraperitoneal
Method in brief: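 PTZ-treated mice were dosed at 100 mg/kg i.p. and decapitated 4 h after the last injection. Brains were homogenized in four volumes of ice-cold 50 mM Tris-HCl, pH 7.4, and spun at 3000 × g for 15 min. TBARS in the supernatant was read at 532 nm in the upper organic layer and expressed as nmol MDA/mg protein. n = 6, mean ± S.E.M.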

[6] = tested on: Rattus norvegicus; experiment: Anticonvulsant activity against subcutaneous pentylenetetrazole-induced seizures in Wistar albino rat at 50 mg/kg, ip after 0.25 hrs; format: functional; details: route intraperitoneal
[7] = tested on: Mus musculus; experiment: Neurotoxicity in ip dosed Swiss albino mouse assessed as minimum dose required to cause impair in motor coordination after 0.5 hrs by rotarod test; format: toxicity, organism-based; details: in vivo
Method in brief: (§3)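 Rotarod motor-impairment test in male Swiss albino mice dosed i.p. at 30, 100 or 300 mg/kg in 5% gum acacia/water. Mice that fell off the rotating rod within 30 s during pretraining were excluded. The dose at which animals fell off was recorded at 0.5 and 4 h.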

[8] = tested on: Rattus norvegicus; experiment: Anticonvulsant activity against subcutaneous pentylenetetrazole-induced seizures in Wistar albino rat at 50 mg/kg, ip after 0.5 hrs; format: functional
[9] = tested on: Mus musculus; experiment: Neurotoxicity in ip dosed Swiss albino mouse assessed as minimum dose required to cause impair in motor coordination after 4 hrs by rotarod test; format: toxicity, organism-based; details: in vivo; method in brief: as §3
[10] = tested on: Mus musculus; experiment: Restoration of GSH level in subcutaneous pentylenetetrazole treated Swiss albino mouse brain assessed per gram of tissue at 100 mg/kg, ip after 4 hrs; format: functional; details: route intraperitoneal
Method in brief: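 Brains were taken from PTZ-treated mice 4 h after 100 mg/kg i.p. dosing. Tissue was deproteinized with an equal volume of 10% TCA for 2 h at 4 °C and centrifuged at 2000 g for 15 min. The supernatant was mixed with 0.4 M Tris (pH 8.9) containing 0.02 M EDTA, and 0.01 M DTNB was added before spectrophotometric reading. n = 6.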

[11] = tested on: Rattus norvegicus; experiment: Anticonvulsant activity against subcutaneous pentylenetetrazole-induced seizures in Wistar albino rat at 50 mg/kg, ip after 1 hr; format: functional
[12] = tested on: Mus musculus; experiment: Anticonvulsant activity against subcutaneous pentylenetetrazole-induced seizures in ip dosed Swiss albino mouse assessed as minimum effective dose after 4 hrs; format: functional; details: read-out: MED; method in brief: as §1
[13] = tested on: Mus musculus; experiment: Anticonvulsant activity against maximal electroshock-induced seizures in ip dosed Swiss albino mouse assessed as minimum effective dose after 4 hrs; format: functional; details: read-out: MED; method in brief: as §2
[14] = tested on: Mus musculus; experiment: Restoration of GSH peroxidase activity in subcutaneous pentylenetetrazole treated Swiss albino mouse brain assessed per mg of protein at 100 mg/kg, ip after 4 hrs; format: functional; details: route intraperitoneal
Method in brief: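 Brain homogenate came from PTZ-treated mice 4 h after 100 mg/kg i.p. dosing, using the 10500 × g supernatant. Samples were equilibrated 5 min at 25 °C, started with H2O2, and A340 was followed for 5 min. n = 6.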

Work on `COc1cc(/C=N/NC(=O)Nc2cccc3ccccc23)cc(OC)c1OC` yielded a minimal effective dose [1] of 100 mg/kg, a minimal effective dose [2] of 100 mg/kg and an Activity [3] of 50%. The Activity [4] was 1.77 U, the Activity [5] was 1.87 nmol and the Activity [6] was 25%. For the same compound, the Activity [7] was 300 mg/kg, the Activity [8] was 100% and the Activity [9] was 300 mg/kg. The Activity [10] was 24.56 µg, the Activity [11] was 75% and the minimal effective dose [12] was 100 mg/kg. For the same compound, the minimal effective dose [13] was 100 mg/kg and the Activity [14] was 1.97 U.
